pIC50: −log10 of the molar value.
Experiments:
[1] = molecular target: Matrix metalloproteinase-9 (Homo sapiens, UniProt P14780); assay: Inhibitory activity against Matrix metalloprotease-9; parameters: species or system Komagataella pastoris
Method in brief: (§1)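 Recombinant enzymes: C-terminally truncated collagenase-1, gelatinase-B and stromelysin. IC50 from nonlinear fit of rate versus inhibitor concentration to v = V0/(1+[I]/IC50). Values are the average of two or more independent determinations, SD ±20% or better.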

Interstitial collagenase = molecular target: T1, Interstitial collagenase (Homo sapiens, UniProt P03956); assay: Inhibitory activity against Matrix metalloprotease-1; method in brief: as §1
T1 sequence (P03956 whole entry): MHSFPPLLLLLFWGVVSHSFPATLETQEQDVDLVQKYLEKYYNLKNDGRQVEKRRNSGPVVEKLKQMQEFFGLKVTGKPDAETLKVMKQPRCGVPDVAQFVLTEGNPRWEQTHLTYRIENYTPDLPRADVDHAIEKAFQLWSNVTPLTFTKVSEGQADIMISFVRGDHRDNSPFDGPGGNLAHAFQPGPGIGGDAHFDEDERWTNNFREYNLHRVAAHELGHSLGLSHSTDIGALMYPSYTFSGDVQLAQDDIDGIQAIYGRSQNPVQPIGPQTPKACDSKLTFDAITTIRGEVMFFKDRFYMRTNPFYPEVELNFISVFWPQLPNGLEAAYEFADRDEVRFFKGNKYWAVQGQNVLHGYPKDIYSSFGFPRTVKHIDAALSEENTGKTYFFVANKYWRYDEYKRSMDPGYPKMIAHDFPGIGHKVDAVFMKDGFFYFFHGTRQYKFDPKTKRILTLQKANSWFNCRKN

[2] = Inhibitory activity against stromelysin.; method in brief: as §1

Chain of Matrix metalloproteinase-9 (P14780 whole entry, the tested form may be a part): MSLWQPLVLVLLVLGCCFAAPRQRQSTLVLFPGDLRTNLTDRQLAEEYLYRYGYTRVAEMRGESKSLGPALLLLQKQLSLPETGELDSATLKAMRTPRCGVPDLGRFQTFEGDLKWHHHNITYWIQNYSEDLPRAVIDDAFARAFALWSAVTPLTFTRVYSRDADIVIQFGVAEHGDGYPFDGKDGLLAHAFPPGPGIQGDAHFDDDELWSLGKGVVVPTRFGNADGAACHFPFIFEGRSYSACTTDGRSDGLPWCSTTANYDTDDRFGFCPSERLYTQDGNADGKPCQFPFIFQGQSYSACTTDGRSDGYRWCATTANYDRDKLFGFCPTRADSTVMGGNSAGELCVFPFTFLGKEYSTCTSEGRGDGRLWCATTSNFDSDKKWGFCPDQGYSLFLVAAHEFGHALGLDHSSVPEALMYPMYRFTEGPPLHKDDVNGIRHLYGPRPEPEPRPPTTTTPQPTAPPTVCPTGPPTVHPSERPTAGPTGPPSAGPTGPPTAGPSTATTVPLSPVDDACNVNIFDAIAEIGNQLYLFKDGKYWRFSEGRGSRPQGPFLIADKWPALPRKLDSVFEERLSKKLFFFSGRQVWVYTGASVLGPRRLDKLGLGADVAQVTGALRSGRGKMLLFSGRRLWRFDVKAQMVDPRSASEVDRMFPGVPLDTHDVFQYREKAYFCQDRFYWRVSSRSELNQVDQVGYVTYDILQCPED

| pIC50 [2] | SMILES | pIC50 [1] | pIC50 (Interstitial collagenase) |
| --- | --- | --- | --- |
|  | CC(C)(C)NC(=O)C(Cc1ccccc1)N1C(=O)[C@H](CS)NC(=O)[C@@H]1Cc1ccc([N+](=O)[O-])cc1 (some centres undefined) | 5.92 | 7.43 |
|  | CC(C)(C)NC(=O)C(C1CC1)N1C(=O)[C@H](CS)NC(=O)[C@@H]1Cc1ccc([N+](=O)[O-])cc1 (some centres undefined) | 5.93 | 7.43 |
| < 4.70 | CCCN1C(=O)[C@H](CS)NC(=O)[C@@H]1Cc1ccc([N+](=O)[O-])cc1 | 5.54 | 7.19 |
|  | COc1ccc(C(C(=O)NC(C)(C)C)N2C(=O)[C@H](CS)NC(=O)[C@@H]2Cc2ccc([N+](=O)[O-])cc2)cc1 (some centres undefined) | 5.89 | 7.68 |
|  | CC(C)(C)NC(=O)C(c1ccc(-c2ccccc2)cc1)N1C(=O)[C@H](CS)NC(=O)[C@@H]1Cc1ccc([N+](=O)[O-])cc1 (some centres undefined) | 5.37 | 6.99 |
|  | CC(C)(C)NC(=O)C(c1ccccc1)N1C(=O)[C@H](CS)NC(=O)[C@@H]1Cc1ccc([N+](=O)[O-])cc1 (some centres undefined) | 5.89 | 7.60 |
|  | CCCCCCCC(C(=O)NC(C)(C)C)N1C(=O)[C@H](CS)NC(=O)[C@@H]1Cc1ccc([N+](=O)[O-])cc1 (some centres undefined) | 5.82 | 7.44 |
| < 4.70 | O=C1N[C@@H](CS)C(=O)N(Cc2ccc3ccccc3n2)[C@H]1Cc1ccc([N+](=O)[O-])cc1 | 5.77 | 7.13 |
|  | CC(C)CC(C(=O)NC(C)(C)C)N1C(=O)[C@H](CS)NC(=O)[C@@H]1Cc1ccc([N+](=O)[O-])cc1 (some centres undefined) | 6.24 | 7.62 |
|  | CC(C)(C)NC(=O)C(c1ccc(Oc2ccccc2)cc1)N1C(=O)[C@H](CS)NC(=O)[C@@H]1Cc1ccc([N+](=O)[O-])cc1 (some centres undefined) | 5.36 | 6.97 |
|  | CCc1ccc(C(C(=O)NC(C)(C)C)N2C(=O)[C@H](CS)NC(=O)[C@@H]2Cc2ccc([N+](=O)[O-])cc2)cc1 (some centres undefined) | 5.59 | 7.39 |
| 5.42 | COc1ccc(CN2C(=O)[C@H](CS)NC(=O)[C@@H]2CC2CCCCC2)cc1 |  |  |
| < 4.40 | CCCN1C(=O)[C@H](CS)NC(=O)[C@@H]1Cc1ccc(NC(C)=O)cc1 | < 4.40 | < 4.40 |
| 5.40 | COc1ccc(CN2C(=O)[C@H](CS)NC(=O)[C@@H]2Cc2ccccc2)cc1 | 6.40 | 6.96 |
|  | CCCCOc1ccc(C(C(=O)NC(C)(C)C)N2C(=O)[C@H](CS)NC(=O)[C@@H]2Cc2ccc([N+](=O)[O-])cc2)cc1 (some centres undefined) | 5.49 | 7.14 |
| < 4.40 | COc1ccc(CN2C(=O)[C@H](CS)NC(=O)[C@@H]2Cc2ccc([N+](=O)[O-])cc2)cc1 | 5.92 | 7.33 |
| 5.96 | COc1ccc(CSC[C@H]2C(=O)N[C@@H](CS)C(=O)N2Cc2ccc(OC)cc2)cc1 | 7.28 | 6.51 |

Source: ChEMBL document CHEMBL1132120, “Identification of highly selective inhibitors of collagenase-1 from combinatorial libraries of diketopiperazines” (J Med Chem, 1999)
